Activity calls are given as the source filed them. No cut-off for these calls is given here.
Columns and labels:
[1] = biological target: 72 kDa type IV collagenase (Homo sapiens) (UniProt P08253); experiment: Inhibition of MMP-2 activity in human HT1080 cells at 10 uM by gelatin zymography; format: cell-based; settings: HT-1080
Summary of the method: (§1)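 HT1080 human fibrosarcoma cells grown in DMEM with 10% FBS; cells treated with compound, 0.5% DMSO as vehicle control, dose series 2.5–10 µM. Conditioned media run on 10% polyacrylamide/0.4% SDS gels containing 2 mg/ml gelatin, non-reducing, 120 V 150 min. Gels washed in 2.5% Triton X-100 30 min, developed overnight at 37 °C (50 mM Tris–HCl pH 7.6, 200 mM NaCl, 5 mM CaCl2, 0.2% Brij-35). Bands quantified densitometrically as % inhibition; triplicates, three independent experiments.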

[2] = biological target: 72 kDa type IV collagenase (Homo sapiens) (UniProt P08253); experiment: Inhibition of MMP-2 activity in human HT1080 cells by gelatin zymography; format: cell-based; settings: HT-1080; summary of the method: as §1
[3] = biological target: Matrix metalloproteinase-9 (Homo sapiens) (UniProt P14780); experiment: Inhibition of MMP-9 activity in human HT1080 cells by gelatin zymography; format: cell-based; settings: HT-1080; summary of the method: as §1
[4] = biological target: 72 kDa type IV collagenase (Homo sapiens) (UniProt P08253); experiment: Inhibition of MMP-2 activity in human HT1080 cells at 5 uM by gelatin zymography; format: cell-based; settings: HT-1080; summary of the method: as §1
HT-1080 = experiment: Inhibition of cell migration in human HT1080 cells at 5 uM after 24 hrs by transwell migration assay; format: functional, cell-based
Summary of the method: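 Transwell migration: 8 × 10^4 HT1080 cells in serum-free medium with compound placed in upper chamber; lower chamber held DMEM with 10% FBS as attractant. After 24 h, non-migrated cells swabbed off; migrated cells stained with crystal violet and counted in five random fields, expressed as % of control.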

[5] = biological target: Matrix metalloproteinase-9 (Homo sapiens) (UniProt P14780); experiment: Inhibition of MMP-9 activity in human HT1080 cells at 10 uM by gelatin zymography; format: cell-based; settings: HT-1080; summary of the method: as §1
[6] = biological target: Matrix metalloproteinase-9 (Homo sapiens) (UniProt P14780); experiment: Inhibition of MMP-9 activity in human HT1080 cells at 5 uM by gelatin zymography; format: cell-based; settings: HT-1080; summary of the method: as §1
[7] = biological target: Matrix metalloproteinase 2/9 (Homo sapiens) (UniProt P08253+P14780); experiment: Inhibition of MMP2/9 in human HT1080 cells assessed as reduction in degradation of fluorescien gelatin at 5 uM after 24 hrs by gelatin degradation assay; format: cell-based; settings: HT-1080
Summary of the method: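 HT1080 cells exposed to 5 µM compound for 24 h at 37 °C on fluorescent gelatin. Cells then fixed, mounted in antifade reagent and imaged by inverted fluorescence microscopy. Degradation of the fluorescent gelatin compared with control.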

[8] = Cytotoxicity against human HT1080 cells up to 7.5 uM; format: cell-based; settings: ht-1080

Chain of 72 kDa type IV collagenase (Homo sapiens) (P08253 110-660 limits assumed): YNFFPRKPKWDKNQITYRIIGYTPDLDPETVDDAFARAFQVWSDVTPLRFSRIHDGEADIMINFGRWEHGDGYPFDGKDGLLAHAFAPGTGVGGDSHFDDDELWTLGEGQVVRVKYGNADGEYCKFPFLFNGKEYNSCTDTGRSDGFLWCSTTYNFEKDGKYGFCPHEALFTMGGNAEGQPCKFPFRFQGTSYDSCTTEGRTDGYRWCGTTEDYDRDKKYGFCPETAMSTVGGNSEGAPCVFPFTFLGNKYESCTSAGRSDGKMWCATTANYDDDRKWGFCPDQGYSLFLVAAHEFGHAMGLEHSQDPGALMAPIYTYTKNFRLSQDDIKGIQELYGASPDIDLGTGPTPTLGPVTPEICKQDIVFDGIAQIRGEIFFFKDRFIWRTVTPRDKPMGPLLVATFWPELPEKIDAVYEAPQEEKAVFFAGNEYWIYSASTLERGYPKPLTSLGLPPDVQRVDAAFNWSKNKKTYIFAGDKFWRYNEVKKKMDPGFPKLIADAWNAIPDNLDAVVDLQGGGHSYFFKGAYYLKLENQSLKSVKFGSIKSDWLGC
Chain of Matrix metalloproteinase-9 (Homo sapiens) (P14780 whole entry): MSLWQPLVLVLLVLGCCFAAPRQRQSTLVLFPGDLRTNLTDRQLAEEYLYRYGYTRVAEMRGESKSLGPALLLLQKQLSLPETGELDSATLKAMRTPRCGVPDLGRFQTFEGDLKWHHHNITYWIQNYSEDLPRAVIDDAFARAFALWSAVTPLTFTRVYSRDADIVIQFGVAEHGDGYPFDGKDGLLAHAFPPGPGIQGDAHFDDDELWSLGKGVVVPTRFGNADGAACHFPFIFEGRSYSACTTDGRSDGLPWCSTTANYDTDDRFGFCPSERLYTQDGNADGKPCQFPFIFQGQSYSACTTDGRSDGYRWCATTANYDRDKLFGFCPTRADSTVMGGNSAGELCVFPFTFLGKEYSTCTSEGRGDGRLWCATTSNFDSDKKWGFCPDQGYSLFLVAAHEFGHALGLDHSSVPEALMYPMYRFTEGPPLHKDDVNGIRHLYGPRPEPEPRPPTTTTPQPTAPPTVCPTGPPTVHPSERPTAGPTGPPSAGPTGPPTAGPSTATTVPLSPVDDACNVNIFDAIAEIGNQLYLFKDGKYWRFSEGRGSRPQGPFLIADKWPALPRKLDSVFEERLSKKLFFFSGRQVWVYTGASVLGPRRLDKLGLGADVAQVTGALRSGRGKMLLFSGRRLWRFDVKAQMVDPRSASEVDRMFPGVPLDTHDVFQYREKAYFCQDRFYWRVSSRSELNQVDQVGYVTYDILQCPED
Chain of Matrix metalloproteinase 2/9 (Homo sapiens) (P08253 whole entry, looked up): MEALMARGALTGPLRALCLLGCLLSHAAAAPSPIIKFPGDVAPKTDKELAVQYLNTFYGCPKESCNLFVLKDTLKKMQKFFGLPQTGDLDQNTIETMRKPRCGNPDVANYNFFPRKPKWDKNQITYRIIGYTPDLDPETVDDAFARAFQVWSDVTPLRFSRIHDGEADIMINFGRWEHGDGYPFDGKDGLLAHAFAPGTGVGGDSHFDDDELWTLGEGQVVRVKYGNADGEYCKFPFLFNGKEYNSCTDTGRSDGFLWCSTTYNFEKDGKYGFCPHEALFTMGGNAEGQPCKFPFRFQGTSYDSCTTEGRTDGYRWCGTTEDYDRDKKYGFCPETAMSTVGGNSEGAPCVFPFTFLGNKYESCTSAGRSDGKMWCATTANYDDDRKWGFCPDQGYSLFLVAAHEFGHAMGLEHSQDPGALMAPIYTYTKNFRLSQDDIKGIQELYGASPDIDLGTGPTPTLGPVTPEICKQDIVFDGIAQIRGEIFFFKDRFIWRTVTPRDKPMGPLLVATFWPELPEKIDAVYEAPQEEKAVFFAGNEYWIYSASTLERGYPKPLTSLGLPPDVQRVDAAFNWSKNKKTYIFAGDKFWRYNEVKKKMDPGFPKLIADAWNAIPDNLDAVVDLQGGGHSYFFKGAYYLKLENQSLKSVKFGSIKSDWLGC
Chain of Matrix metalloproteinase 2/9 (Homo sapiens) (P14780 whole entry, looked up): as the sequence (P14780 whole entry) above

SMILES | inhibition [1] | inhibition [2] | inhibition [3] | other results
O=c1c(-c2c(/C=C/c3ccccc3)oc3ccccc3c2=O)c(/C=C/c2ccccc2)oc2ccccc12 | inactive | – | – | inhibition [5]: inactive
COc1ccc(-c2oc3ccccc3c(=O)c2-c2c(-c3ccc(OC)cc3)oc3ccccc3c2=O)cc1 | – | inactive | inactive | –
O=c1c(-c2c(-c3ccccc3)oc3cc(O)ccc3c2=O)c(-c2ccccc2)oc2cc(O)ccc12 | inactive | – | – | inhibition [5]: inactive
COc1ccccc1-c1oc2ccccc2c(=O)c1-c1c(-c2ccccc2OC)oc2ccccc2c1=O | – | inactive | inactive | –
COc1ccc2c(=O)c(-c3c(-c4ccccc4)oc4cc(OC)ccc4c3=O)c(-c3ccccc3)oc2c1 | – | inactive | inactive | –
O=c1c(-c2c(-c3ccco3)oc3ccccc3c2=O)c(-c2ccco2)oc2ccccc12 | Active | – | – | –
COc1ccc(-c2cc(=O)c3c(O)cc(O)cc3o2)cc1 | – | – | – | inhibition [4]: inactive; inhibition [6]: inactive

Now from value to compound, other results behind:

inhibition [1] | inhibition [2] | inhibition [3] | SMILES | other results
Active | – | – | COc1ccc(-c2oc3cc(O)cc(O)c3c(=O)c2-c2c(-c3ccc(OC)c(OC)c3)oc3cc(O)cc(O)c3c2=O)cc1OC | –
90% | Dose-dependent effect | Dose-dependent effect | COc1ccc(-c2oc3cc(O)cc(O)c3c(=O)c2-c2c(-c3ccc(OC)cc3)oc3cc(O)cc(O)c3c2=O)cc1 | inhibition [4]: 60%; inhibition (HT-1080): Active; inhibition [5]: 90%; inhibition [6]: 90%; inhibition [7]: Active; Activity [8]: Non-toxic
– | inactive | inactive | COc1cc(OC)c2c(=O)c(-c3c(-c4ccccc4)oc4cc(OC)cc(OC)c4c3=O)c(-c3ccccc3)oc2c1 | –
– | inactive | inactive | COc1ccc(-c2oc3cc(OC)cc(OC)c3c(=O)c2-c2c(-c3ccc(OC)cc3)oc3cc(OC)cc(OC)c3c2=O)cc1 | –

Reference: ChEMBL document CHEMBL3585295, “Synthesis and discovery of (I-3,II-3)-biacacetin as a novel non-zinc binding inhibitor of MMP-2 and MMP-9” (Bioorg Med Chem, 2015)
